Experimental data from the EternaBench riboswitch data.

Test system: MS2 coat protein
Test: apparent Kd, MS2 coat protein; higher = weaker binding; RNA-MaP array; FMN 200 µM where present
How it was run: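 Each design was made on Illumina sequencing-chip clusters by stalled E. coli RNA polymerase and titrated with SNAP-549-labelled MS2 coat protein from 0.7 or 1.5 nM, doubling to 3 µM, in the absence and then the presence of constant ligand. The buffer was 100 mM Tris-HCl pH 7.5, 80 mM KCl, 4 mM MgCl2, BSA, DTT, yeast tRNA and Tween-20. The apparent Kd is the median of filtered per-cluster fits of binding curves, with green signal normalised to red-channel RNA signal and control-cluster median Fmax.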

[1] = designed as: OFF switch for flavin mononucleotide, no ligand
[2] = ligand present: flavin mononucleotide, designed as: OFF switch for flavin mononucleotide
[3] = designed as: ON switch for flavin mononucleotide, no ligand
[4] = ligand present: flavin mononucleotide, designed as: ON switch for flavin mononucleotide

| Sequence | apparent Kd [1] | apparent Kd [2] | apparent Kd [3] | apparent Kd [4] |
| --- | --- | --- | --- | --- |
| CGGUGUCAUGUAAGGAUAUCGCAUCCCAGCGGAUACGAGAAGGUACAUGAGGAUCACCCAUGUACGAUAAAAUA | 14.3 nM | 17.5 nM | – | – |
| CGUAACUACAUAGGAUAUUGAUACAUGAGGAUCACCCAUGUUAUAGGGAUUAGUAUAAUAUUAAGCAAGAAGGAUGAAGUUACG | – | – | 23.4 nM | 14.8 nM |
| CGUAACUGCAUAGGAUAUUGAUACAUGAGGAUCACCCAUGUUUUUCGGAUUAUAUAUAUACUUAGCAAGAAGGAUGGAGUUACG | – | – | 9.3 nM | 5.74 nM |
| CGUAACUGCAUAGGAUAUUGAUACAUGAGGAUCACCCAUGUUUUUCGGAUUUGUAAUAUACUAAGCAAGAAGGAUGGAGUUACG | – | – | 8.04 nM | 5.66 nM |
| CGUACUGAAGUGAGGAUAUUGUCUCGGAUACGAAACAAGAAGGCACAUGAGGAUCACCCAUGUAAACAGUACGA | 17.5 nM | 14.2 nM | – | – |
| CGUACUGAAGUGAGGAUAUUGUCUCGGAUACGAAACAAGAAGGCACAUGAGGAUCACCCAUGUUGACAGUACGA | 15.8 nM | 13.1 nM | – | – |
| CGUAGGUAGCUGGAGGAUAUUCGAGUGGUAACAUGAGGAUCACCCAUGUGGUGAGAGGAACAUGAGGAGAAGGCUAGCUGCCUGC | – | – | 1290 nM | 1530 nM |
| CGUAUGUCAGGAUAUGCGCGCGAUCAUUACACUCGGAAUUGGCAGAAGGGACAUGAGGAUCACCCAUGUGGCCC | 34.4 nM | 37.4 nM | – | – |
| CGUAUGUCAGGAUAUGCGUAUGCCGCUCAGGGCGAGCGGCAGCAGAAGGGACAUGAGGAUCACCCAUGUUCGGG | 71.4 nM | 49.3 nM | – | – |
| CGUAUGUCAGGAUAUGCGUAUGCCGCUCGGGACGAGCGGCAGCAGAAGGGACAUGAGGAUCACCCAUGUUCGGG | 75 nM | 72.7 nM | – | – |
| CGUAUUAUUCAGAAGGCACUUCUCAUGUUACAUGAGGAUCACCCAUGUUUGUGAGGAUAUGAAUAUAGUUGUUGGUGUAUUAUA | 7.25 nM | 8.59 nM | – | – |
| CGUCGAUACCAGAAGGACAUGAGGAUCACCCAUGUAGGAUAUGGGUGACCGGGAUGGCAGACACGGUGCCCGGGCACAUGCGAC | – | – | 28.9 nM | 9.54 nM |
| CGUGUACGAGGAUAUAGAUUAGGCGACAUGAGGAUCACCCAUGUGAUCAAUCUAUUUGGUUUAGAAGGUGUACAUG | 16.7 nM | 17.6 nM | – | – |
| CGUGUACGAGGAUAUAGAUUGAAUGACAUGAGGAUCACCCAUGUGAUCGAUCUAUUUGAUUUAGAAGGUGUACAUG | 14 nM | 16.9 nM | – | – |
| CGUGUUUCGUUGUAACCCAUUUACAUGAGGAUCACCCAUGUAGAGGAUAUAGGUCACCACGGUACCUAGAAGGCUGCAGGUGUG | 30.3 nM | 41 nM | – | – |
| CGUUUAUAUAUGGGUUUAUAUUAUGAGGAUAUCAAUAUUUAAUACAUGAGGAUCACCCAUGUUACUGAGAAGGCAUAAUUAACG | – | – | – | 6.99 nM |
| CGUUUCAUGUCAGGAUAUCCGCGCAGCUUUACGCACGAUAUAAGGGAGCUUGGAGAAGGGACAUGAGGAUCACCCAUGUGCCUC | 8.6 nM | 12.4 nM | – | – |
| CUAAAUCAUGUAGGAUAUGCAUGGCGAAGCUACGCAGAAGGACAUGAGGAUCACCCAUGUCUGUCCGACUGCGUACAGUCGGAC | 21.6 nM | 114 nM | – | – |
| CUAAUGUGAGGAUAUGGUGUUGAUCACAGGAAAAAGAUUCUCCAGAAGGCACAUGAGGAUCACCCAUGUAGUGA | 65.6 nM | 175 nM | – | – |
| CUACAUGAGGAUCACCCAUGUGCACACCGGAUCGGCGUGCGCAGAAGGGCCAUGGAGAAAGCCAGGCAGGAUAUGCAAAGGGCU | – | – | 396 nM | 189 nM |
| CUACGAACGAUAGGAUAUACUGAGGUUGAGUGGGUAGAAGGAUCGAUAGUGGAGAAGACAUGAGGAUCACCCAUGUUGUGGAUU | – | – | 176 nM | 45.5 nM |

| Sequence | apparent Kd [1] | apparent Kd [2] | apparent Kd [3] | apparent Kd [4] |
| --- | --- | --- | --- | --- |
| CUAUCAAGCAAGGAUAUGCAAUUUAUUAUUUAUGCAGAAGGUGCAACAUGAGGAUCACCCAUGUUUCUGGGUUU | 51.5 nM | 91.5 nM | – | – |
| CUAUUGUGAGGAUAUCAGGUGUGCUAGCGUACUGGUACAUCUGAGAAGGCACAUGAGGAUCACCCAUGUUUCUU | 19.3 nM | 56.2 nM | – | – |
| CUAUUUAGUGCCUCAUGUACAUGAGGAUCACCCAUGUUAACUUAGGAUAUAUUUAUAUUGUUAGAGUAGAAGGAAGUACUAUUU | 26.3 nM | 21.5 nM | – | – |
| CUAUUUUGUGCCUCAUGUACAUGAGGAUCACCCAUGUUAACUUAGGAUAUAUUUAUAUUGUUAGAGUAGAAGGAAGUACAAUUU | 30.2 nM | 27.1 nM | – | – |
| CUCAAACAUGAGGAUCACCCAUGUGUUGUCGUGGGAGGAUAUCCCGGUUCGGUGGCGUCGGGAGAAGGCCUAUGUC | – | – | 68 nM | 35 nM |
| CUCACGUUAGUAGGAUAUCCGACAUGAGGAUCACCCAUGUCACUACGCCUCAAGGGAAGGCGUAAGGAGAAGGGCUGAUAAAUA | – | – | 254 nM | 156 nM |
| CUCACGUUAGUAGGAUAUCCGACAUGAGGAUCACCCAUGUCACUACGCCUCUAGGGAAGGUGUAAGGAGAAGGGCUGAUAAAUA | – | – | 174 nM | 98 nM |
| CUCAGACAUGAGGAUCACCCAUGUGAGGAUAUGAUGCGAUCGUCGAAAGACGAUAGCAUCAGAAGGUACAAAUG | 53.1 nM | 40.5 nM | – | – |
| CUCAGCUCGUCAGGAUAUACGUCACUGCUUCGGCAGUGUGGUAAGAUCACAUGAGGAUCACCCAUGUAGAAGGGACGAGCUGAA | 12.8 nM | 266 nM | – | – |
| CUCCUACAUGAGGAUCACCCAUGUCAGGAUAUCUCAGUAGCACCUAAAGGUGCUACCCAGAGAAGGGACGUGCA | 11.6 nM | 15.5 nM | – | – |
| CUCCUGCAAGGAUAUACAUAGUGACGUCUGUUUAAUCUUAAACAUGAGGAUCACCCAUGUAGAAGGUGCGUCAC | 16.7 nM | 18.1 nM | – | – |
| CUCGAGCCAAGGCUCGCGAGUACACAGGAUAUGGAAAGUCACAUGAGGAUCACCCAUGUCCAAAACCAGAAGGGUGAGACUAAG | – | – | 425 nM | 85.7 nM |
| CUCUAUCAUGUAGGAUAUGCGUGGCGAAGCUAUGCAGAAGGACAUGAGGAUCACCCAUGUCUUUCUGUCUGCGGACGGACAGGG | 33.1 nM | 69.2 nM | – | – |
| CUCUUGUGAGGAUAUCAGGUGUGCUAGCGUACUGGUACAUCUGAGAAGGCACAUGAGGAUCACCCAUGUUUCAA | 118 nM | 21.9 nM | – | – |
| CUCUUGUGAGGAUAUCAGGUGUGCUAGCGUACUGGUACAUCUGAGAAGGCACAUGAGGAUCACCCAUGUUUCUA | 148 nM | 23.2 nM | – | – |
| CUCUUGUGAGGAUAUCAGGUGUGCUAGCGUACUGGUACAUCUGAGAAGGCACAUGAGGAUCACCCAUGUUUCUU | 97.7 nM | 72.3 nM | – | – |
| CUCUUGUGAGGAUAUGUAGGUUACGAGAGCAAAACGAACGGACAGAAGGUACAUGAGGAUCACCCAUGUGGGAU | 109 nM | 95.4 nM | – | – |
| CUGAGGUCAGGAUAUGCAUGGCGGGACUUGCGUCGUGGCGUGCAGAAGGGACAUGAGGAUCACCCAUGUGGAGG | 147 nM | 206 nM | – | – |
| CUGAGUAGUCAGGAUAUGCUGUACAAAAGUACAGCAGAAGGGAUUACAUGAGGAUCACCCAUGUUUUCUUCAUG | 56.1 nM | 137 nM | – | – |
| CUGAUGUGAGGAUAUCGGGCUACAGGCCUGCUGCUAGCAAACGAGAAGGCACAUGAGGAUCACCCAUGUGAUAG | 15.9 nM | 35.1 nM | – | – |
| CUGAUGUGAGGAUAUCUAAAAGAAACUGGGCAAAUACCCAGAGAGAAGGCACAUGAGGAUCACCCAUGUAACGA | 21.3 nM | 86.8 nM | – | – |
